Diaph act CS – compounds boosting diaphorase resazurin reduction – biochemical, uHTS, resorufin fluorescence, counter-screen for diaphorase-coupled primary assays, primary screen; activation factor at 20 µM; 190,000 tested, 0.005% active; Diaphorase/resazurin coupled assay, 16 min; hits give high values; 1 = vehicle wells, 0 = NADH-free wells;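 active = diaphorase activity raised at least twofold by the compound at 20 µM; inactive = activation factor below 2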
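Material: Clostridium kluyveri diaphorase, purified enzyme; Quantity: enzyme 0.07 U/mL final; Medium: HEPES pH 7.4 buffer with MgCl2 and Tween 20; Dosing: single compound dose of 20 µM, 1% DMSO final; Schedule: 16 min reaction at room temperature; Measured by: red resorufin fluorescence at 544/590 nm excitation/emission.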
Diaph inh CS – diaphorase inhibitors and chemical oxidizers, primary screen, counter-screen for diaphorase-coupled primary assays, biochemical, uHTS, resorufin fluorescence | diaphorase resazurin-to-resorufin fluorescence, NADH, 16 min; bacterial (C. kluyveri) enzyme, not human | inhibition, % at 20 µM | 190,000 tested, 0.69% active | AID 1217, 2008;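 active = primary screen inhibition at 20 µM above a set limit, cut at about 50% in these data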;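 also: plate controls were DMSO with full reaction for no effect and wells lacking NADH for full effect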
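Assay system: diaphorase enzyme from Clostridium kluyveri; Input: enzyme working solution with 0.14 U/mL diaphorase; Timing: 16 min at room temperature; Technique: resorufin fluorescence, excitation 544 nm, emission 590 nm; Benchmarks: positive control minus NADH, DMSO neutral control.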
G6PDH counter – L. mesenteroides G6PDH inhibitors, counter-screen for G6PDH-coupled screening assays, biochemical, Leuconostoc mesenteroides enzyme; glucose-6-phosphate dehydrogenase [Leuconostoc mesenteroides]; Purified L. mesenteroides G6PDH, diaphorase/resazurin coupled fluorescence, 45 min; inhibition, % at 5 µM; 200,000 tested, 0.12% active; AID 1020, 2008; in the data active = inhibition above about 50%
PMI activator – activators of human PMI, primary screen, biochemical, fluorescence intensity, near-Km mannose 6-phosphate; activation factor at 20 µM; purified human PMI, coupled resazurin fluorescence, 20 min; hits give high values; 1 = vehicle control, 0 substrate-free wells; 190,000 tested, 0.005% active; Mannose-6-phosphate isomerase (Homo sapiens), P34949;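 active = activation factor of 2 or more at 20 µM, relative to plate controls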
Target sequence (P34949 whole entry, looked up): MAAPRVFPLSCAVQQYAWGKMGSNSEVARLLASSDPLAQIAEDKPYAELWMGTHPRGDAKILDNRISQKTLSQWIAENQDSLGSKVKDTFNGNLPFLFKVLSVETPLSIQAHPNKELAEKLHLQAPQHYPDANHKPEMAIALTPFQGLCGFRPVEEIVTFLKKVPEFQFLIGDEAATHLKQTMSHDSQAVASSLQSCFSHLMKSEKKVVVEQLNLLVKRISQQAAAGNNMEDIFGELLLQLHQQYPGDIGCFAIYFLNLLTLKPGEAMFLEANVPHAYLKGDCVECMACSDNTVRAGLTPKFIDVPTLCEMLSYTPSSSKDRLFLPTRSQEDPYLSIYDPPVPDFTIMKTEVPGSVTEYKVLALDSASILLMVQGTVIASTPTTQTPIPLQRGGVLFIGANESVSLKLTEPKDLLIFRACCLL
PMI act satM6P – human PMI activators, high substrate, primary screen, biochemical, fluorescence intensity, near-saturating mannose 6-phosphate; Mannose-6-phosphate isomerase (Homo sapiens), P34949; coupled PMI enzyme assay, resazurin fluorescence, 20 min; hits give high values; 1 = untreated enzyme, 0 = substrate-free blank; activation factor at 20 µM; 190,000 tested, 0.34% active; AID 1216, 2008;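 active = activation factor of 2 or more at 20 µM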
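Test system: human phosphomannose isomerase with PGI, G6PDH, diaphorase coupling enzymes / Doses: 20 µM compound, 1% DMSO / Times: enzyme reaction with compound 20 min at room temperature / Measured by: Diaphorase-driven resazurin-to-resorufin fluorescence, excitation 544, emission 590 nm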
Starred values were filed as active, the others as inactive. Compounds with a hit are over-represented: about 1.1% of the library has one in this group of screens.

SMILES | Diaph act CS | Diaph inh CS | G6PDH counter | PMI activator | PMI act satM6P
Cc1cccc(C(=O)NC(=S)Nc2ccccc2C(=O)O)c1 | 0.5 | 51.1* | 8.6 | 0.8 | 0.9
CC(C)Oc1ccccc1/C=N/Nc1ccccc1[N+](=O)[O-] | 0.8 | 18.9 | 7.1 | 0.8 | 0.9
CCOC(=O)CSc1nc2c(sc(=S)n2Cc2ccco2)c(=O)n1-c1ccccc1 | 0.8 | 24.4 | 7.5 | 0.9 | 0.8
CCN(CC)CCCNC1=C(Cl)C(=O)c2ccccc2C1=O | 0.8 | 22.2 | 53.6* | 0.8 | 0.4
CC1CCCCN1c1nnc(NC(=O)Cn2c(=O)oc3ccccc32)s1 (stereo unspecified) | 0.4 | 62.5* | 7.2 | 0.9 | 1
COc1ccc(-c2csc3nc(C)nc(N4CCN(c5ccc(C(C)=O)cc5)CC4)c23)cc1OC | 0.8 | 16.9 | 1.8 | 1 | 1.1
Cc1cccc(NC(=O)CCC(=O)OCC(=O)c2ccc(Oc3ccc([N+](=O)[O-])cc3)cc2)c1 | 0.3 | 66.9* | -2.0 | 1 | 1
O=C(O)c1cccc(NC(=S)N/N=C/c2ccccc2OCc2cccc(Br)c2)c1 | 0.4 | 56.8* | -6.3 | 1 | 1
COc1ccc(/C=N/Nc2ccc(C(=O)O)cc2)cc1Br | 1.1 | -5.5 | 8.0 | 1.8 | 2.5*
O=C(Nc1ccc(C(=O)O)cc1)/C(=C\c1cccc([N+](=O)[O-])c1)NC(=O)c1ccc(Br)o1 | 1 | 0.0 | 3.5 | 1 | 1
CCc1ccc(NC(=O)CSc2nc3ccccc3c(=O)n2CCCN2CCC(C)CC2)cc1 | 1.1 | -11.3 | 6.6 | 1 | 1.1
CO[C@H]1C=CO[C@@]2(C)Oc3c(C)c(O)c4c(O)c(c(C=NN5CCN(C)CC5)c(O)c4c3C2=O)NC(=O)C(C)=CC=C[C@H](C)[C@H](O)[C@@H](C)[C@@H](O)[C@@H](C)[C@H](OC(C)=O)[C@@H]1C | 0.6 | 37.2 | 33.6 | 0.9 | 0.6
Cc1ccc(Nc2nc(-c3ccc(O)c(O)c3)cs2)nc1 | 0.2 | 83.3* | 24.5 | 0.3 | 0.5
Cc1c(Cl)c([N+](=O)[O-])nn1CC(=O)N1CCN(Cc2ccccc2)CC1 | 1 | -3.0 | 0.7 | 1.1 | 1.1
Cc1cccc(C(=O)NC2C(=O)NNC2c2ccc(Cl)cc2)c1 (stereo unspecified) | 0.5 | 51.6* | 12.8 | 1 | 1
FC(F)(F)c1nnc2ccc(-n3ccnc3)nn12 | 0.9 | 14.7 | -2.5 | 1.1 | 1
Nc1nc(-c2ccco2)nn1S(=O)(=O)c1ccc(Cl)cc1 | 0.9 | 12.6 | 11.8 | 0.9 | 0.9
Nc1nc(COc2ccc(F)cc2Cl)nc(N2CCCCC2)n1 | 0.9 | 7.3 | -3.4 | 1 | 1
C/C=C(/C)C(=O)O[C@H]1[C@@H](O)c2c(ccc3ccc(=O)oc23)OC1(C)C | 0.9 | 8.9 | 12.3 | 1.1 | 1.1
COc1ccc(N=C2S/C(=C\c3ccc(OC(C)C(=O)O)c(OC)c3)C(=O)N2CCc2c[nH]c3ccccc23)cc1 (stereo unspecified) | 0.4 | 58.3* | 8.2 | 0.7 | 0.7
COc1ccc(C(=O)NNc2ccccc2)cc1OC | 0.8 | 22.5 | 4.0 | 1.4 | 2.2*
CCCCCC(=O)Nc1ccc(-c2csc(N)n2)cc1 | 1.1 | -5.2 | 8.4 | 1.3 | 1.1
CCc1nc(SCc2ccc(Cl)cc2)n[nH]1 | 0.4 | 64.5* | 5.3 | 1 | 1
Cc1nnc(SCc2cc(=O)[nH]c(=S)[nH]2)s1 | 0.4 | 64.1* | 9.7 | 0.9 | 0.9
CCCCNc1nnc(SCC(=O)c2c[nH]c3ccccc23)s1 | 0.9 | 12.4 | 6.4 | 1 | 1
O=C1NCCCC2c3c(cc(Br)c(O)c3Br)OC12N1CCOCC1 (stereo unspecified) | 0.8 | 19.4 | 6.1 | 1 | 0.9
O=C(O)CC(c1ccccc1)n1cccc1 (stereo unspecified) | 0.9 | 10.2 | 2.1 | 1.3 | 2*
CCN(CC)C(=O)CSc1nc2c(sc(=S)n2Cc2ccco2)c(=O)n1-c1ccccc1 | 0.5 | 50.8* | 1.3 | 0.8 | 0.5
